Experimental data collected from several papers.
Each line is one published result; the experiments were not run side by side.
Target: Serine/threonine-protein kinase 36 (STK36, Homo sapiens, UniProt Q9NRP7)
Sequence (Q9NRP7 1-1315, as in one of the studies): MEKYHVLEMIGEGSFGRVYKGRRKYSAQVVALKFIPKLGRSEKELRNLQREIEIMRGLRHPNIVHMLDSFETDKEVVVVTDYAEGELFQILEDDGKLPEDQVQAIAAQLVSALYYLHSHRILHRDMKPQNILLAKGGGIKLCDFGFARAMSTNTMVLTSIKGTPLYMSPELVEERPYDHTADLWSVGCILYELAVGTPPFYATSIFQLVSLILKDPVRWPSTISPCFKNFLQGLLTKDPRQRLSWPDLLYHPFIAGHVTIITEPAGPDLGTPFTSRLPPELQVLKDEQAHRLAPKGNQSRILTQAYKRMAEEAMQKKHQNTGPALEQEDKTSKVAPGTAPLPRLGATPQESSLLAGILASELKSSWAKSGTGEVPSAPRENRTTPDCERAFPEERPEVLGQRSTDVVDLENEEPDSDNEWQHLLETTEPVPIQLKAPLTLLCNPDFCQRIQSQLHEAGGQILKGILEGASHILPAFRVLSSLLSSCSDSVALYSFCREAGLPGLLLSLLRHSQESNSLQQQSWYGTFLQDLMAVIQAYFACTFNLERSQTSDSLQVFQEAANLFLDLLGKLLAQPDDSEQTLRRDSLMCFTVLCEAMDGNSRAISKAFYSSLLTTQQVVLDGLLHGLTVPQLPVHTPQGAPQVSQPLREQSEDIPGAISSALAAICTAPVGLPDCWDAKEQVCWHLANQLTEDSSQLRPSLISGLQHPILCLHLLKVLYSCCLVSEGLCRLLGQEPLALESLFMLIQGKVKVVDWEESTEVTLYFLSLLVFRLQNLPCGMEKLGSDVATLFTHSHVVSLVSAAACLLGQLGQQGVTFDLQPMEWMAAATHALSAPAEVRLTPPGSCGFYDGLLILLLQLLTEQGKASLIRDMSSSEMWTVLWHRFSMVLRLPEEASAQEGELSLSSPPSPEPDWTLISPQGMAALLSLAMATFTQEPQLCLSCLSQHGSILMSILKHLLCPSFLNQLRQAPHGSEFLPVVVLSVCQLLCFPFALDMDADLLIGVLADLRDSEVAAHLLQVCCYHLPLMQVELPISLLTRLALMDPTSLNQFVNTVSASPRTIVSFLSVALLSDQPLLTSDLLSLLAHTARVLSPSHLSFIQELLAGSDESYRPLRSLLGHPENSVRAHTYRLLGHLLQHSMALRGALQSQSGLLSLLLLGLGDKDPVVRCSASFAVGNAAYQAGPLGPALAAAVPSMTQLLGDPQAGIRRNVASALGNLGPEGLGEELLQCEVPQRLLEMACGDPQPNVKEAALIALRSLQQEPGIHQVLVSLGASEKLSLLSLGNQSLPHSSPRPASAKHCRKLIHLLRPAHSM

| SMILES | test | setting | remaining binding |
| --- | --- | --- | --- |
| CC(=O)Nc1c(C(C)=O)c(=O)n(C)c2nc(-c3ccc(Cl)cc3Cl)c(-c3ccc(Cl)cc3)cc12 | cell-free assay, competition with immobilised ligand | 1 µM | 92% |
| c1cnn2ncc(-c3ccnc(N4CCC45COC5)n3)c2c1 | binding | 1 µM | 76% |
| CCN1CCN(Cc2ccc(C(=O)Nc3ccc(C)c(Oc4ccc5c(c4)CC(=O)N5)c3)cc2C(F)(F)F)CC1 | binding, competition with immobilised ligand | 1 µM | 81% |
| CNC(=O)[C@@H]1CC[C@@H](n2c(-c3ccc4cnccc4c3)nc3ccc(C(=O)NCc4cccc(C(N)=O)c4)cc32)C1 | binding, competition with immobilised ligand | 1 µM | 93% |
| Cc1cc(-n2nc(Cc3cc(F)cc(C(F)(F)F)c3)nc2C)ccc1C(N)=O | cell-free assay, competition with immobilised ligand | 1 µM | 100% |
| CC1CCCN1c1nccc(-c2cnn3ncccc23)n1 (stereo not shown) | binding | 1 µM | 100% |
| C[C@@H](c1ccc(-n2cnc3c(N)ncnc32)cc1)N1CCc2nn(C)c(Cc3ccccc3)c2C1=O | binding, competition with immobilised ligand | 0.1 µM | 67% |
| COc1cnc(Nc2cccc(S(N)(=O)=O)c2)nc1N1CCN(c2ccccc2)CC1 | binding, competition with immobilised ligand | 1 µM | 88% |
| O=C(c1ccc(Nc2ncc(Cl)c(-c3ccc(Cl)s3)n2)cc1)N1CCC(N2CCCC2)CC1 | binding, competition with immobilised ligand | 1 µM | 3.9% |
| COc1ccc2c(c1)O[C@H](c1ccc(OC)c(OC)c1)C[C@@H]2NC(=O)C1(c2ccc3c(c2)OC(F)(F)O3)CC1 | cell-free assay, competition with immobilised ligand | 1 µM | 94% |
| CN(c1nccc(-c2cnn3ncccc23)n1)C1CC1 | binding | 1 µM | 100% |
| COc1cccc(CNC(=O)c2nc3scc(COCc4ccc(C(=O)O)cc4)c3c(=O)[nH]2)c1 | cell-free assay, competition with immobilised ligand | 1 µM | 100% |
| C[C@H]1CCN(c2nccc(-c3cnn4ncccc34)n2)C1 | binding | 1 µM | 100% |
| CO[C@H]1CC[C@H](CNc2ccc(S(=O)(=O)NC(=O)c3ccc(N4CCN(CC5=C(c6ccc(Cl)cc6)CC(C)(C)CC5)CC4)cc3Oc3cnc4[nH]ccc4c3)cc2[N+](=O)[O-])CC1 | cell-free assay, competition with immobilised ligand | 1 µM | 71% |
| O=C(NCC1CCOCC1)c1n[nH]cc1NC(=O)c1c(F)cccc1F | binding, competition with immobilised ligand | 1 µM | 98% |
| CN(C)c1ncc(F)c(-c2cnn3ncccc23)n1 | binding | 1 µM | 100% |
| Nc1ncc2c(n1)-c1c([nH]c3ccc(C#CC4CC4)cc13)CCCC2 | binding, competition with immobilised ligand | 1 µM | 100% |
| Cc1c[nH]c2nccc(Oc3c(F)cc(Nc4cc(Cl)nc(N)n4)cc3F)c12 | cell-free assay, competition with immobilised ligand | 0.1 µM | 85% |
| O=C(NCCCN1CCOCC1)c1ccc(Nc2nccc(-c3cc4ccccc4s3)n2)cc1 | binding, competition with immobilised ligand | 1 µM | 27% |
| N[C@@H]1CCN(c2nccc(-c3cnn4ncccc34)n2)C1 | binding | 1 µM | 77% |
| CN(c1ccnc(CNc2nc(Nc3ccc4c(c3)CC(=O)N4)ncc2C(F)(F)F)n1)S(C)(=O)=O | cell-free assay, competition with immobilised ligand | 1 µM | 87% |
| O=C(c1ccc(Nc2ncc(Cl)c(-c3cc4ccccc4s3)n2)cc1)N1CCC(N2CCCC2)CC1 | binding, competition with immobilised ligand | 1 µM | 3.4% |
